Measurements from ChEMBL document CHEMBL1126047, “Novel non-nucleoside inhibitors of HIV-1 reverse transcriptase. 2. Tricyclic pyridobenzoxazepinones and dibenzoxazepinones” (J Med Chem, 1992).

Legend:
[1] = molecular target: Human immunodeficiency virus type 1 reverse transcriptase (Human immunodeficiency virus 1) (UniProt Q72547); assay: Inhibition of HIV-1 reverse transcriptase at a concentration of 1 uM
Summary of the method: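 Recombinant p66/p51 heterodimer RT (>95% homogeneous) at 0.5 nM, with poly(rC):oligo(dG) 0.8 µg/mL and 500 nM [3H]dGTP. Compound in DMSO, diluted in buffer; enzyme-started, 1 h at room temperature. TCA/pyrophosphate-precipitated product filtered and counted; inhibition versus no-compound reactions.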

[2] = molecular target: Human immunodeficiency virus type 1 reverse transcriptase (Human immunodeficiency virus 1, UniProt Q72547); assay: In vitro inhibitory activity against HIV-1 reverse transcriptase.
T-cell = assay: In vitro inhibitory activity against HIV-1(IIIB) replication in human T-cells (c8166).; format: functional, cell-based
Summary of the method: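 CD4+ human T-cell line c8166 infected with HIV-1 IIIB. Syncytia formation scored, with IC50 taken as the concentration giving a 50% reduction in centers of syncytia.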

SMILES | inhibition [1] | IC50 [2] | IC50 (T-cell)
CC(C)CN1C(=O)c2ccccc2Oc2ncccc21 | 29% | – | –
CC(C)N1C(=O)c2ccccc2Oc2ccccc21 | 73% | 340 nM | –
C=CCN1C(=O)c2ccccc2Oc2ccccc21 | 58% | 465 nM | –
CN1C(=O)c2cc(C#N)ccc2Oc2ccccc21 | 12% | – | –
Cc1ccc2c(c1)Oc1ncc([N+](=O)[O-])cc1C(=O)N2C | 0% | – | –
CCCN1C(=O)c2ccccc2Oc2ccccc21 | 72% | 375 nM | –
Cc1cc(C)c2c(c1)Oc1ccccc1C(=O)N2 | 39% | – | –
Cc1cc2c(cc1C)N(C)C(=O)c1cc(N)cnc1O2 | 72% | 322 nM | –
Cc1cc2c(c([N+](=O)[O-])c1)N(C)C(=O)c1cccnc1O2 | 85% | 23 nM | –
CCN1C(=O)c2cccnc2Oc2cc(C)cc([N+](=O)[O-])c21 | 85% | 31 nM | –
Cc1cc(N)c2c(c1)Oc1ncccc1C(=O)N2C | 53% | 1000 nM | –
CCN1C(=O)c2cc(N)ccc2Oc2cccc(C)c21 | 90% | 60 nM | –
CCN1C(=O)c2cc([N+](=O)[O-])ccc2Oc2ccccc21 | 23% | – | –
CN1C(=O)c2ccccc2Oc2nc(Cl)ccc21 | 21% | – | –
CCCN1C(=O)c2cc(N)ccc2Oc2cccc(C)c21 | 70% | 260 nM | –
CCCN1C(=O)c2ccccc2Oc2nc(Cl)ccc21 | 68% | 210 nM | –
O=C1c2ccccc2Oc2ccccc2N1O | 15% | – | –
CNc1ccc2c(c1)C(=O)N(C)c1ccccc1O2 | 40% | – | –
Cc1ccc2c(c1)Oc1ncccc1C(=O)N2 | 5% | – | –
CSCCN1C(=O)c2ccccc2Oc2nc(Cl)ccc21 | 79% | 72 nM | –
Cc1cc(C)c2c(c1)Oc1ccc(C#N)cc1C(=O)N2C | 77% | 50 nM | 31 nM
CCN1C(=S)c2cccnc2Oc2cc(C)cc(C)c21 | 82% | 90 nM | –

SMILES | inhibition [1] | IC50 [2] | IC50 (T-cell)
CN1C(=O)c2cc(N)ccc2Oc2ccccc21 | 73% | 180 nM | –
CN1C(=O)c2cccnc2Oc2cc(N)ccc21 | 0% | – | –
CN1C(=O)c2cccnc2Oc2cc(O)ccc21 | 14% | – | –
Cc1cc(C)c2c(c1)Oc1ncc(N)cc1C(=O)N2C | 92% | 46 nM | 115 nM
CCCN1C(=O)c2cc(N)ccc2Oc2ccc(C)cc21 | 53% | – | –
CCCN1C(=O)c2cccnc2Oc2ncccc21 | 5% | – | –
Cc1cccc2c1N(C)C(=O)c1ccccc1O2 | 36% | – | –
CCCN1C(=O)c2ccccc2Sc2ccccc21 | 77% | 400 nM | –
CCCN1C(=O)c2cc(N)ccc2Oc2cc(C)c(C)cc21 | 87% | 165 nM | –
O=C1Nc2ccccc2Oc2ccccc21 | 30% | – | –
Cc1cc(C)c2c(n1)Oc1ccccc1C(=O)N2C | 25% | – | –
CCCN1C(=O)c2cccnc2Oc2ccccc21 | 31% | – | –
CCN1C(=O)c2cccnc2Oc2cc(C)cc(C#N)c21 | 96% | 19 nM | –
CCN1C(=O)c2cccnc2Oc2cc(C)cc(C)c21 | 92% | 29 nM | –
Cc1ccc2c(c1)Oc1ccc(O)cc1C(=O)N2C | 58% | 640 nM | –
Cc1cc2c(c(C(N)=O)c1)N(C)C(=O)c1cccnc1O2 | 31% | – | –
C=CCN1C(=O)c2cccnc2Oc2ccccc21 | 40% | – | –
COC(=N)c1cc(C)cc2c1N(C)C(=O)c1cccnc1O2 | 0% | – | –
CCN1C(=O)c2ccccc2Oc2nc(Cl)ccc21 | 35% | – | –
CCCN1C(=O)c2ccccc2[S+]([O-])c2ccccc21 (configuration not stated) | 20% | – | –
CCN1C(=O)c2cccnc2Oc2ccccc21 | 25% | – | –
CCN1C(=O)c2cccnc2Oc2cccc(N)c21 | 33% | – | –

SMILES | inhibition [1] | IC50 [2] | IC50 (T-cell)
Cc1ccc2c(c1)Oc1ncc(N)cc1C(=O)N2C | 57% | 250 nM | –
CCCN1C(=O)c2cc(N)ccc2Oc2cc(C)ccc21 | 84% | 130 nM | –
CCCN1C(=O)c2ccccc2S(=O)(=O)c2ccccc21 | 31% | – | –
Cc1ccc2c(c1)Oc1ccc(C#N)cc1C(=O)N2C | 69% | 280 nM | –
CN1C(=O)c2cccnc2Oc2cc(F)ccc21 | 3% | – | –
Cc1cc(C)c2c(c1)Oc1ccccc1C(=O)N2C | 86% | 57 nM | 38 nM
CCCN1C(=O)c2cc(N)ccc2Oc2ccc(C)c(C)c21 | 63% | 670 nM | –
CCN1Cc2ccccc2Oc2ccccc21 | 12% | – | –
Cc1cc2c(c(C(=O)O)c1)N(C)C(=O)c1cccnc1O2 | 0% | – | –
CCN1C(=O)c2cccnc2Oc2cc(C)cc(N)c21 | 73% | 132 nM | –
CN1C(=O)c2cccnc2Oc2cc([N+](=O)[O-])ccc21 | 0% | – | –
CCN1C(=O)c2cc(N)cnc2Oc2cc(C)cc(C)c21 | 93% | 27 nM | 54 nM
CCN1C(=O)c2cc(N)cnc2Oc2cc(C)c(C)cc21 | 83% | 71 nM | –
CCN1C(=O)c2ccccc2Oc2ccccc21 | 54% | 560 nM | –
CN1C(=O)c2cccnc2Oc2cccc(C#N)c21 | 29% | – | –
CN1C(=O)c2ccccc2Oc2cc(N)ccc21 | 20% | – | –
Cc1cc2c(cc1C)N(C(C)C)C(=O)c1cc(N)cnc1O2 | 89% | 45 nM | –
CON1C(=O)c2ccccc2Oc2ccccc21 | 36% | – | –
CCN1C(=O)c2cccnc2Oc2cccc([N+](=O)[O-])c21 | 58% | 343 nM | –
CCCN1C(=S)c2ccccc2Oc2ccccc21 | 46% | 2200 nM | –
CCN1C(=O)c2cc(N)ccc2Oc2ccccc21 | 82% | 145 nM | –
Cc1cc(C)c2c(c1)Oc1ccc(N)cc1C(=O)N2C | 95% | 20 nM | –

SMILES | inhibition [1] | IC50 [2] | IC50 (T-cell)
Cc1ccc2c(c1)Oc1ccccc1C(=O)N2C | 66% | 600 nM | –
CN1C(=O)c2ccccc2Oc2ccccc21 | 20% | – | –
Cc1cc(C)c2c(c1)Oc1ccc(O)cc1C(=O)N2C | 80% | 63 nM | 88 nM
Cc1cc(CO)c2c(c1)Oc1ncccc1C(=O)N2C | 39% | – | –
CN1C(=O)c2cc(CN)ccc2Oc2ccccc21 | 0% | – | –
Cc1ccc2c(c1)Oc1ncccc1C(=O)N2C | 43% | – | –
COC(=O)c1cc(C)cc2c1N(C)C(=O)c1cccnc1O2 | 95% | 22 nM | –
CCN1C(=O)c2cc(N)ccc2Oc2cc(C)cc(C)c21 | 95% | 43 nM | –
Cc1cccc2c1NC(=O)c1cc(N)ccc1O2 | 31% | – | –
CN1C(=O)c2ccc(N)cc2Oc2ccccc21 | 19% | – | –
COc1ccc2c(c1)Oc1ncccc1C(=O)N2C | 24% | – | –
CCCN1C(=O)c2cc(N)ccc2Oc2c(C)cc(C)cc21 | 52% | 900 nM | –
CCN1C(=O)c2cc(N)ccc2Oc2ccc(C)cc21 | 76% | 240 nM | –
CN1C(=O)c2ccccc2Oc2ncccc21 | 2% | – | –
CN(C)c1ccc2c(c1)Oc1ncccc1C(=O)N2C | 34% | – | –
Cc1cc(C#N)c2c(c1)Oc1ncccc1C(=O)N2C | 88% | 55 nM | –
Cc1cc2c(c(S(C)(=O)=O)c1)N(C)C(=O)c1cccnc1O2 | 27% | – | –
Cc1ccc2c(c1)Oc1ccc(N)cc1C(=O)N2C | 96% | 30 nM | –
CN1C(=O)c2cccnc2Oc2ccccc21 | 23% | – | –
